ChEMBL document CHEMBL1148785, “Second generation tetrahydroquinoline-based protein farnesyltransferase inhibitors as antimalarials” (J Med Chem, 2007)
Where “and” joins values, the source holds several entries; their conditions need not be identical. Equal values may be shown once.

Assays:
Plasmodium falciparum [1] = assay: Inhibition of Plasmodium falciparum protein farnesyltransferase at 50 nM by scintillation proximity assay
Plasmodium falciparum [2] = assay: Inhibition of Plasmodium falciparum protein farnesyltransferase at 5 nM by scintillation proximity assay
Plasmodium falciparum [3] = assay: Antimalarial activity against Plasmodium falciparum K1; format: functional; conditions: read-out: ED50 (the source's name)
In short: (§1)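 Asynchronous culture in type A+ erythrocytes at 0.5% parasitemia and 0.5% hematocrit, grown in RPMI-1640 with 20% heat-inactivated human A+ plasma. Compound was serially diluted from a top final 5 µM, with DMSO vehicle as 100% growth. Plates ran 48 h at 37 °C under 5% CO2/5% O2/90% N2, then [3H]-hypoxanthine (0.3 µCi) for 24 h. Filter-harvested counts were corrected for the uninfected-RBC background. ED50 by linear regression; duplicates averaged.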

Plasmodium falciparum [4] = assay: Antimalarial activity against Plasmodium falciparum 3D7; format: functional; conditions: read-out: ED50 (the source's name); in short: as §1
Plasmodium falciparum [5] = assay: Inhibition of Plasmodium falciparum protein farnesyltransferase at 0.5 nM by scintillation proximity assay

| SMILES | inhibition (Plasmodium falciparum [1]) | inhibition (Plasmodium falciparum [2]) [%] | EC50 (Plasmodium falciparum [3]; Plasmodium falciparum, K1) [nM] | EC50 (Plasmodium falciparum [4]; Plasmodium falciparum, 3D7) [nM] | inhibition (Plasmodium falciparum [5]) [%] | EC50 (Plasmodium falciparum [3]) [nM] | EC50 (Plasmodium falciparum [4]) [nM] |
| --- | --- | --- | --- | --- | --- | --- | --- |
| Cn1cncc1CN1CC(N(Cc2cccnc2)S(=O)(=O)c2ccccn2)Cc2cc(C#N)ccc21 (stereo not drawn) | 95% | 89 | 490 | 105 |  |  |  |
| Cn1cnc(S(=O)(=O)N(CCN2C(=O)c3ccccc3C2=O)C2Cc3cc(C#N)ccc3N(Cc3cncn3C)C2)c1 (stereo not drawn) | 98% | 97 | 18 | 14 |  |  |  |
| Cn1cncc1CN1CC(N(CCN2C(=O)c3ccccc3C2=O)S(=O)(=O)c2ccccn2)Cc2cc(C#N)ccc21 (stereo not drawn) | 96% | 77 |  | 1880 | 46 |  |  |
| Cn1cncc1CN1CC(N(Cc2cccc(-n3cncn3)c2)S(=O)(=O)c2ccccn2)Cc2cc(C#N)ccc21 (stereo not drawn) | 53% | 11 | 590 | 450 |  |  |  |
| Cn1cnc(S(=O)(=O)N(Cc2ccc(-n3cncn3)cc2)C2Cc3cc(C#N)ccc3N(Cc3cncn3C)C2)c1 (stereo not drawn) | 93% | 54 | 340 | 330 |  |  |  |
| Cn1cncc1CN1CC(N(CC2CCNCC2)S(=O)(=O)c2ccccn2)Cc2cc(C#N)ccc21 (stereo not drawn) | 18% | 6 |  |  | 0 |  |  |
| Cn1cnc(S(=O)(=O)N(CC(=O)NC(C)(C)C)C2Cc3cc(C(=O)NCc4ccccc4)ccc3N(Cc3cncn3C)C2)c1 (stereo not drawn) | 59% | 1 |  | 4600 | 0 |  |  |
| CCC(C)NC(=O)c1ccc2c(c1)CC(N(CC(=O)NC(C)(C)C)S(=O)(=O)c1cn(C)cn1)CN2Cc1cncn1C (stereo not drawn) | 35% | 2 |  | > 5000 | 0 |  |  |
| Cn1cncc1CN1CC(N(Cc2ccc(C(F)(F)F)o2)S(=O)(=O)c2ccccn2)Cc2cc(C#N)ccc21 (stereo not drawn) | 84% | 39 | 690 | 750 |  |  |  |
| COC(=O)N(Cc1ccccc1F)C1Cc2cc(C#N)ccc2N(Cc2cncn2C)C1 (stereo not drawn) | 26% | 9 |  | 2900 | 6 |  |  |
| Cn1cnc(S(=O)(=O)N(Cc2ccccc2)C2Cc3cc(C#N)ccc3N(Cc3cnc[nH]3)C2)c1 (stereo not drawn) | 93% |  |  | 120 |  |  |  |
| CCS(=O)(=O)c1ccc(CN(C2Cc3cc(C#N)ccc3N(Cc3cncn3C)C2)S(=O)(=O)c2cn(C)cn2)cc1 (stereo not drawn) | 100% | 100 |  | 40 | 77 |  |  |
| Cn1cncc1CN1CC(N(CCCCN2C(=O)c3ccccc3C2=O)S(=O)(=O)c2ccccn2)Cc2cc(C#N)ccc21 (stereo not drawn) | 92% | 63 | 3600 | 820 |  |  |  |
| Cn1cncc1CN1CC(N(Cc2ccc(Br)cc2)S(=O)(=O)c2ccccn2)Cc2cc(C#N)ccc21 (stereo not drawn) | 66% | 15 | 750 | 520 |  |  |  |
| Cn1cncc1CN1CC(N(Cc2ccccc2F)C(=O)c2c[nH]cn2)Cc2cc(C#N)ccc21 (stereo not drawn) |  | 88 |  | 75 | 39 |  |  |
| COC(=O)N1CCC(CN(C2Cc3cc(C#N)ccc3N(Cc3cncn3C)C2)S(=O)(=O)c2ccccn2)CC1 (stereo not drawn) | 98% and 100% (2×) |  |  |  |  |  |  |
| Cn1cnc(CN2CC(N(CC3CCN(C(=O)OC(C)(C)C)CC3)S(=O)(=O)c3ccccn3)Cc3cc(-c4ccccc4)ccc32)c1 (stereo not drawn) | 22% | 15 |  | 2700 | 0 |  |  |
| CCS(=O)(=O)c1ccc(CN(C2Cc3cc(C#N)ccc3N(Cc3cncn3C)C2)S(=O)(=O)c2ncn(C)c2C)cc1 (stereo not drawn) | 97% | 76 |  | 640 | 10 |  |  |
| COC(=O)N1CCC(CN(C2Cc3cc(C#N)ccc3N(Cc3cncn3C)C2)S(=O)(=O)c2nccn2C)CC1 (stereo not drawn) | 96% | 67 |  | 38 | 15 |  |  |
| Cc1oncc1CN(C1Cc2cc(C#N)ccc2N(Cc2cncn2C)C1)S(=O)(=O)c1ccccn1 (stereo not drawn) | 94% | 62 | 2800 | 450 |  |  |  |

| SMILES | inhibition (Plasmodium falciparum [1]) | inhibition (Plasmodium falciparum [2]) [%] | EC50 (Plasmodium falciparum [3]; Plasmodium falciparum, K1) [nM] | EC50 (Plasmodium falciparum [4]; Plasmodium falciparum, 3D7) [nM] | inhibition (Plasmodium falciparum [5]) [%] | EC50 (Plasmodium falciparum [3]) [nM] | EC50 (Plasmodium falciparum [4]) [nM] |
| --- | --- | --- | --- | --- | --- | --- | --- |
| Cn1cnc(S(=O)(=O)N(Cc2ccccc2F)C2Cc3cc(C#N)ccc3N(Cc3cncn3C)C2)c1 (stereo in doubt; 212) [listing 1 of 2 here] | 96% | 76 |  |  | 12 |  |  |
| COC(=O)NCCCCN(C1Cc2cc(C#N)ccc2N(Cc2cncn2C)C1)S(=O)(=O)c1ccccn1 (stereo not drawn) | 99% | 84 |  | 230 | 25 |  |  |
| Cn1cnc(S(=O)(=O)N(Cc2ccccc2F)C2Cc3cc(C#N)ccc3N(Cc3cncn3C)C2)c1 (stereo in doubt; 110) [listing 1 of 2 here] | 100% | 99 |  |  | 65 |  |  |
| CNC(=O)c1ccc2c(c1)CC(N(CC(=O)NC(C)(C)C)S(=O)(=O)c1cn(C)cn1)CN2Cc1cncn1C (stereo not drawn) | 69% | 20 |  | 1200 | 12 |  |  |
| CN(C)CC(=O)N(Cc1ccccc1F)C1Cc2cc(C#N)ccc2N(Cc2cncn2C)C1 (stereo not drawn) |  | 16 |  | 2700 | 0 |  |  |
| Cn1cncc1CN1CC(N(Cc2ccc(S(C)(=O)=O)cc2)S(=O)(=O)c2cccc(F)c2)Cc2cc(C#N)ccc21 (stereo not drawn) | 96% | 67 |  | 600 | 8 |  |  |
| COC(=O)c1ccc(CN(C2Cc3cc(C#N)ccc3N(Cc3cncn3C)C2)S(=O)(=O)c2cn(C)cn2)cc1 (stereo not drawn) | 62% | 10 |  |  | 1 |  |  |
| Cc1nn(-c2ccccc2)nc1CN(C1Cc2cc(C#N)ccc2N(Cc2cncn2C)C1)S(=O)(=O)c1ccccn1 (stereo not drawn) | 97% | 66 | 600 | 140 |  |  |  |
| Cn1cncc1CN1CC(N(Cc2ccccc2F)C(=O)c2cnns2)Cc2cc(C#N)ccc21 (stereo not drawn) |  | 66 |  | 340 | 13 |  |  |
| Cn1cnc(S(=O)(=O)N(Cc2ccc(S(=O)(=O)c3ccccc3)cc2)C2Cc3cc(C#N)ccc3N(Cc3cncn3C)C2)c1 (stereo not drawn) | 99% | 90 |  | 390 | 30 |  |  |
| Cn1cncc1CN1CC(N(CC(N)=O)S(=O)(=O)c2ccccn2)Cc2cc(C#N)ccc21 (stereo not drawn) | 82% | 37 | 2200 | 1600 |  |  |  |
| COC(=O)N1CCC(CN(C2Cc3cc(C#N)ccc3N(Cc3cncn3C)C2)S(=O)(=O)c2cccnc2)CC1 (stereo not drawn) | 99% | 93 |  | 100 | 48 |  |  |
| Cn1cnc(S(=O)(=O)N(Cc2ccccc2F)C2Cc3cc(C#N)ccc3N(Cc3cncn3C)C2)c1 (stereo in doubt; 110) [listing 2 of 2 here] |  |  |  |  |  | 18 | 18 |
| COCC(=O)N(Cc1ccccc1F)C1Cc2cc(C#N)ccc2N(Cc2cncn2C)C1 (stereo not drawn) | 56% | 19 |  | 290 | 11 |  |  |
| Cn1cnc(S(=O)(=O)N(Cc2ccccc2F)C2Cc3cc(C#N)ccc3N(Cc3cncn3C)C2)c1 (stereo in doubt; 212) [listing 2 of 2 here] |  |  |  |  |  | 500 | 580 |
| Cc1c(S(=O)(=O)N(Cc2cc(Br)ccc2F)C2Cc3cc(C#N)ccc3N(Cc3cncn3C)C2)ncn1C (stereo not drawn) | 98% | 87 |  | 850 | 13 |  |  |
| C=C(Br)CN(C1Cc2cc(C#N)ccc2N(Cc2cnc[nH]2)C1)S(=O)(=O)c1cn(C)cn1 (stereo not drawn) | 94% |  |  | 120 |  |  |  |
| Cn1cnc(CN2CC(N(CC3CCN(C(=O)OC(C)(C)C)CC3)S(=O)(=O)c3cn(C)cn3)Cc3cc(-c4ccccc4)ccc32)c1 (stereo not drawn) | 33% | 10 |  | 860 | 0 |  |  |
| Cc1ccsc1S(=O)(=O)N(Cc1ccc(S(C)(=O)=O)cc1)C1Cc2cc(C#N)ccc2N(Cc2cncn2C)C1 (stereo not drawn) | 97% | 55 |  | 830 | 13 |  |  |
